Reference: ChEMBL document CHEMBL2021854, “2-Aminopyrimidine based 4-aminoquinoline anti-plasmodial agents. Synthesis, biological activity, structure-activity relationship and mode of action studies” (Eur J Med Chem, 2012)

Test system: Vaccinia virus
Test: Antiviral activity against Vaccinia virus infected in HEL cells assessed as inhibition of virus-induced cytopathogenicity after 4 days
Format: functional, organism-based
Conditions: Orthopoxvirus vaccinia, 96 h
How it was run: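 Confluent HEL or HeLa monolayers infected with 100 CCID50 of virus in the presence of varying compound concentrations.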

Structure (SMILES)	EC50 [µM]
CCOC(=O)c1c(C)nc(NCCCNc2ccnc3cc(Cl)ccc23)nc1-c1ccccc1	> 100
Cc1nc(NCCCNc2ccnc3cc(Cl)ccc23)nc(-c2cccc([N+](=O)[O-])c2)c1C(=O)OC(C)C	> 4
CCOC(=O)c1c(C)nc(NCCNc2ccnc3cc(Cl)ccc23)nc1-c1ccccc1	> 4
CCOC(=O)c1c(C)nc(NCCCCNc2ccnc3cc(Cl)ccc23)nc1C	> 100
Cc1nc(NCCNc2ccnc3cc(Cl)ccc23)nc(-c2ccccc2[N+](=O)[O-])c1C(=O)OC(C)C	> 20
CCOC(=O)c1c(C)nc(NCCCCNc2ccnc3cc(Cl)ccc23)nc1-c1ccccc1	> 100
Cc1nc(NCCCCNc2ccnc3cc(Cl)ccc23)nc(-c2ccccc2[N+](=O)[O-])c1C(=O)OC(C)C	> 4
CCOC(=O)c1c(C)nc(NCCCNc2ccnc3cc(Cl)ccc23)nc1C	> 100
Nc1nc2c(ncn2COCCO)c(=O)[nH]1 [ACYCLOVIR]	> 250
Nc1nc(O)c2ncn(COC(CO)CO)c2n1 [GANCICLOVIR]	> 100
